Laboratory results from paper PMC5903480 (Drug Design, Development and Therapy, 2018).

Tests used:
cholesterol absorption = settings: rat model; cited from earlier work
[1] = Tolerability: adverse events in healthy male volunteers; format: in vivo, human; settings: multiple oral doses over 10 days, healthy male subjects
Procedure, shortened: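 Healthy Korean men took the single or combined drugs once daily for 10 days in a 3-period crossover. Monitoring ran throughout and covered vital signs, 12-lead ECG, hematology, blood chemistry, urinalysis and physical examinations. AEs were recorded by symptom, duration, intensity, drug relationship, outcome and seriousness. Counts are subjects (events); frequencies were compared by Fisher's exact test.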

[2] = Steady-state plasma pharmacokinetics of free and total ezetimibe; format: in vivo, human
Procedure, shortened: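 Ezetimibe 10 mg was given orally once daily for 10 days, alone or with rosuvastatin 20 mg, fasted, in a crossover. EDTA plasma was sampled 0–72 h after the day-10 dose. LC-MS/MS (ezetimibe-d4 internal standard) measured free and total (free plus glucuronide) ezetimibe; LLOQ was 0.2 and 0.5 ng/mL. Analysis was non-compartmental on actual times, with t1/2 as ln(2)/λz. Log-transformed Cmax,ss and AUCτ,ss were compared by ANOVA as geometric mean ratios with 90% CI.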

[3] = healthy subjects, 7 day-dosing, coadministration with rosuvastatin; cited from earlier work
[4] = single-dose 20 mg ezetimibe; cited from earlier work
plasma cholesterol = settings: in humans; cited from earlier work
LDL-C [5] = settings: ezetimibe administered with atorvastatin; cited from earlier work
LDL-C [6] = settings: volunteers with hypercholesterolemia, n=8 per group, ezetimibe 10 mg; cited from earlier work

Structure (SMILES) | cholesterol absorption inhibiting activity (relative potency) (cholesterol absorption) | tolerability [1] | amount of free ezetimibe in the body ([2]; relative to conjugate/total ezetimibe) | 90% CI of geometric mean ratio for Cmax,ss of free ezetimibe ([2]; single versus combination treatment, exception to 0.80–1.25) | 90% CI of AUCmax,ss ratio of free ezetimibe on coadministration [3] | 90% CI of Cmax,ss ratio of free ezetimibe on coadministration [3] | AEs and physical examinations [4] | Cmax,ss of free ezetimibe [4] | reduction of plasma cholesterol (plasma cholesterol) | additional reductions in LDL-C levels (LDL-C [5]) | subjects achieving a 35%–50% reduction of LDL-C (LDL-C [6])
O=C(O)[C@H]1O[C@@H](Oc2ccc([C@@H]3[C@@H](CC[C@H](O)c4ccc(F)cc4)C(=O)N3c3ccc(F)cc3)cc2)[C@H](O)[C@@H](O)[C@@H]1O [ezetimibe glucuronide] | more potent than ezetimibe |  |  |  |  |  |  |  |  |  | 
CC(C)c1nc(N(C)S(C)(=O)=O)nc(-c2ccc(F)cc2)c1/C=C/[C@@H](O)C[C@@H](O)CC(=O)O [Rosuvastatin] |  | well tolerated |  |  |  |  |  |  |  |  | 
O=C1[C@H](CC[C@H](O)c2ccc(F)cc2)[C@@H](c2ccc(O)cc2)N1c1ccc(F)cc1 [Ezetimibe] |  | well tolerated | < 8% | 1.038–1.346 | 1.094–1.341 | 0.994–1.285 | no AEs or clinically significant changes | 5.2 ng/mL | 15%–20% | 12%–19% | 1 of 8
